The record followed here is ChEMBL document CHEMBL3232993, “Design, synthesis, and structure-activity relationship of a novel series of GluN2C-selective potentiators” (J Med Chem, 2014).

The source made the active and inactive calls. No cut-off for these calls is given here.

Usually EC50 stands for the concentration giving half of the maximal effect.

Common to all, as to type: cell-based
The target of test [1] is Ionotropic glutamate receptor NMDA 1/2D (Rattus norvegicus) (UniProt P35439+Q62645). As to the kind of experiment: Potentiation of rat recombinant GluN1/GluN2D expressed in Xenopus laevis oocytes assessed as increase in glutamate/glycine-induced current response at 30 uM by two-electrode voltage clamp technique relative to control. In outline: (§1)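 Two-electrode voltage clamp at −40 mV on Xenopus oocytes coexpressing GluN1 with GluN2A, 2B, 2C or 2D. […] Compounds came from 20 mM DMSO stocks, with 0.05–0.5% final DMSO. Some GluN2A oocytes were injected with K-BAPTA to limit current run-up. Recording solution was pH 7.4, 23 °C.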
Background: In two-electrode clamp one electrode senses voltage and the other passes current.

Test [2] addresses Glutamate NMDA receptor; Grin1/Grin2c (Rattus norvegicus) (UniProt P35439+Q00961). As to the kind of experiment: Potentiation of rat recombinant GluN1/GluN2C expressed in Xenopus laevis oocytes assessed as increase in glutamate/glycine-induced current response at 30 uM by two-electrode voltage clamp technique relative to control. In a few lines: as §1
The target of test [3] is Glutamate NMDA receptor; Grin1/Grin2b (Rattus norvegicus) (UniProt P35439+Q00960). Nature of the test: Potentiation of rat recombinant GluN1/GluN2B expressed in Xenopus laevis oocytes assessed as increase in glutamate/glycine-induced current response at 30 uM by two-electrode voltage clamp technique relative to control. In a few lines: as §1
Test [4] has as its target Glutamate NMDA receptor; Grin1/Grin2a (Rattus norvegicus) (UniProt P35439+Q00959). As to the kind of experiment: Potentiation of rat recombinant GluN1/GluN2A expressed in Xenopus laevis oocytes assessed as increase in glutamate/glycine-induced current response at 30 uM by two-electrode voltage clamp technique relative to control. In a few lines:
as §1

The target of test [5] is Glutamate NMDA receptor; Grin1/Grin2c (Rattus norvegicus, UniProt P35439+Q00961). As to the kind of experiment: Potentiation of rat recombinant GluN1/GluN2C expressed in Xenopus laevis oocytes assessed as increase in glutamate/glycine-induced current response by two-electrode voltage clamp technique relative to control.

Turning to `COC(=O)c1ccc(C2C(C(=O)c3cccnc3)=C(O)C(=O)N2CCc2c[nH]c3c(F)cccc23)cc1` (centres undefined), the Activity in test [1] is 86%; in test [2], 161%; in test [3], 84%; in test [4], 105%. In test [2], the max activation was found to be 191%. In addition, the EC50 in test [5] was 18 µM.

Consider `COC(=O)c1ccc(C2C(C(=O)c3cccnc3)=C(O)C(=O)N2CCc2c(C)[nH]c3ccccc23)cc1` (centres undefined), for which the Activity was 82% in test [1], 174% in test [2], 77% in test [3] and 82% in test [4]. The max activation in test [2] is 204%. Moreover, the EC50 in test [5] was determined as 13 µM.

In the case of `COC(=O)c1ccc(C2C(C(=O)c3cccnc3)=C(O)C(=O)N2CCc2c[nH]c3ccccc23)cc1` (centres undefined), the Activity is 78% in test [1], 180% in test [2], 76% in test [3] and 97% in test [4]. Also, in test [2], the max activation worked out at 201%. In addition, in test [5], the EC50 worked out at 12 µM.

In the case of `COC(=O)c1ccc(C2C(C(=O)c3cccnc3)=C(O)C(=O)N2CCc2c[nH]c3cc(C)ccc23)cc1` (centres undefined), the Activity in test [1] came to 86%; in test [2], 219%; in test [3] it was 82%; in test [4], 103%. Also, the max activation in test [2] is 218%. Besides, the EC50 in test [5] stood at 4.3 µM.

As to `CN(C)C(=O)c1ccc(C2C(C(=O)c3cccnc3)=C(O)C(=O)N2CCc2c[nH]c3ccccc23)cc1` (centres undefined), the Activity in test [1] was 89%; in test [2], 101%; in test [3] it was 86%; in test [4] it was 118%.

For `COC(=O)c1ccc(C2C(C(=O)c3cccnc3)=C(O)C(=O)N2CCc2c[nH]c3ccc(OC)cc23)cc1` (centres undefined), the Activity in test [1] came out at 91%; in test [2], 94%; in test [3], 90%; in test [4] it was 112%.

Consider `COC(=O)c1ccc(C2C(C(C)=O)=C(O)C(=O)N2CCc2c(C)[nH]c3ccccc23)cc1` (stereo in doubt; 106a), for which the max activation in test [2] stood at 259%.

Take `COC(=O)c1ccc(C2C(C(=O)c3ccccn3)=C(O)C(=O)N2CCc2c[nH]c3ccccc23)cc1` (centres undefined): the Activity was 75% in test [1], 97% in test [2], 78% in test [3] and 106% in test [4].

Turning to `CC(=O)C1=C(O)C(=O)N(CCc2c[nH]c3ccccc23)C1c1ccc(C(=O)O)cc1` (centres undefined), the Activity in test [1] stood at 88%; in test [2] it was 93%; in test [3], 94%; in test [4] it was 100%.

In the case of `COC(=O)c1ccc(C2C(C(=O)c3cccnc3)=C(O)C(=O)N2CCCc2c[nH]c3ccccc23)cc1` (centres undefined), the Activity in test [1] turned out to be 98%; in test [2], 84%; in test [3], 93%; in test [4], 96%.

For the compound `COC(=O)c1cccc(C2C(C(C)=O)=C(O)C(=O)N2CCc2c[nH]c3ccccc23)c1` (centres undefined), the Activity in test [1] came out at 94%; in test [2], 94%; in test [3], 88%; in test [4], 99%.

For the compound `COC(=O)c1ccc(C2C(C(=O)c3ccncc3)=C(O)C(=O)N2CCc2c[nH]cn2)cc1` (centres undefined), the Activity was found to be 94% in test [1], 89% in test [2], 95% in test [3] and 101% in test [4].

For the compound `COC(=O)c1ccc(C2C(C(C)=O)=C(O)C(=O)N2CCc2c(C)[nH]c3ccccc23)cc1` (stereo in doubt; 106b), the outcome in test [2] was inactive.

As to `COC(=O)c1ccc(C2C(C(=O)c3cccnc3)=C(O)C(=O)N2CCc2coc3ccccc23)cc1` (centres undefined), the Activity in test [1] amounted to 80%; in test [2] it was 113%; in test [3], 83%; in test [4] it was 96%.

`COC(=O)c1ccc(C2C(C(=O)c3cccnc3)=C(O)C(=O)N2CCc2cn(C)c3ccccc23)cc1` (centres undefined): the Activity was 85% in test [1], 106% in test [2], 87% in test [3] and 111% in test [4].

In the case of `COC(=O)c1ccc(C2C(C(=O)c3ccncc3)=C(O)C(=O)N2CCn2cnc3ccccc32)cc1` (centres undefined), the Activity worked out at 89% in test [1], 84% in test [2], 107% in test [3] and 104% in test [4].

With `COC(=O)c1ccc(C2C(C(C)=O)=C(O)C(=O)N2CCc2c[nH]c3ccccc23)cc1C` (centres undefined), the Activity in test [1] is 86%; in test [2] it was 88%; in test [3] it was 91%; in test [4] it was 108%.

Consider `COC(=O)c1ccc(C2C(C(C)=O)=C(O)C(=O)N2CCc2ccccc2)cc1` (centres undefined), for which the Activity stood at 99% in test [1], 95% in test [2], 117% in test [3] and 108% in test [4].

Regarding `CNC(=O)c1ccc(C2C(C(=O)c3cccnc3)=C(O)C(=O)N2CCc2c[nH]c3ccccc23)cc1` (centres undefined), the Activity in test [1] came to 89%; in test [2], 93%; in test [3], 105%; in test [4], 96%.

With `COC(=O)c1ccc(C2C(C(C)=O)=C(O)C(=O)N2CCc2c(C)[nH]c3ccccc23)cc1` (racemic), the Activity in test [1] turned out to be 95%; in test [2] it was 179%; in test [3], 88%; in test [4], 97%. The max activation in test [2] turned out to be 217%.

For `NS(=O)(=O)c1ccc(C2C(C(=O)c3cccnc3)=C(O)C(=O)N2CCc2c[nH]c3ccccc23)cc1` (centres undefined), the Activity in test [1] is 83%; in test [2], 123%; in test [3], 82%; in test [4] it was 86%. In addition, in test [2], the max activation was determined as 130%.

As for `COC(=O)c1ccc(C2C(C(C)=O)=C(O)C(=O)N2CCc2c[nH]c3ccccc23)cc1OC` (centres undefined), the Activity in test [1] stood at 86%; in test [2], 92%; in test [3], 80%; in test [4] it was 98%.

As for `CC(=O)C1=C(O)C(=O)N(CCc2c[nH]c3ccccc23)C1c1ccc(C(=O)OC(C)C)cc1` (centres undefined), the Activity in test [1] worked out at 83%; in test [2], 102%; in test [3], 95%; in test [4], 96%.

As to `N#Cc1ccc(C2C(C(=O)c3cccnc3)=C(O)C(=O)N2CCc2c[nH]c3ccccc23)cc1` (centres undefined), the Activity in test [1] is 94%; in test [2], 100%; in test [3] it was 89%; in test [4], 98%.

As to `NC(=O)c1ccc(C2C(C(=O)c3cccnc3)=C(O)C(=O)N2CCc2c[nH]c3ccccc23)cc1` (centres undefined), the Activity in test [1] was 91%; in test [2] it was 90%; in test [3], 92%; in test [4], 101%.

For the compound `COC(=O)c1ccc(C2C(C(C)=O)=C(N)C(=O)N2CCc2c[nH]c3ccccc23)cc1` (centres undefined), the Activity in test [1] was 75%; in test [2], 102%; in test [3], 85%; in test [4], 93%.

Regarding `CC(=O)C1=C(O)C(=O)N(CCc2c[nH]c3ccccc23)C1c1ccc([N+](=O)[O-])cc1` (centres undefined), the Activity was determined as 77% in test [1], 94% in test [2], 83% in test [3] and 106% in test [4].

On to `COC(=O)c1ccc(C2C(C(=O)c3cccc(OC)c3)=C(O)C(=O)N2CCc2c[nH]c3ccccc23)cc1` (centres undefined), for which the Activity was determined as 80% in test [1], 109% in test [2], 90% in test [3] and 92% in test [4].

Turning to `CNS(=O)(=O)c1ccc(C2C(C(=O)c3cccnc3)=C(O)C(=O)N2CCc2c[nH]c3ccccc23)cc1` (centres undefined), the Activity was found to be 73% in test [1], 114% in test [2], 88% in test [3] and 74% in test [4].

For the compound `CC(=O)C1=C(O)C(=O)N(CCc2c[nH]c3ccccc23)C1c1ccc(C(=O)OC(C)(C)C)cc1` (centres undefined), the Activity in test [1] worked out at 66%; in test [2], 85%; in test [3], 81%; in test [4], 99%.

`COC(=O)c1ccc(C2C(C(C)=O)=C(O)C(=O)N2CCc2c[nH]c3ccccc23)cc1Cl` (centres undefined): the Activity was determined as 83% in test [1], 113% in test [2], 95% in test [3] and 88% in test [4].

Regarding `COC(=O)c1ccc(C2C(C(C)=O)=C(O)C(=O)N2CCc2c[nH]c3ccccc23)cc1F` (centres undefined), the Activity in test [1] came to 93%; in test [2], 114%; in test [3] it was 83%; in test [4], 99%.

For `COC(=O)c1ccc(C2C(C(=O)c3cccnc3)=C(O)C(=O)N2CCc2c[nH]c3cccc(C)c23)cc1` (centres undefined), the Activity is 74% in test [1], 85% in test [2], 70% in test [3] and 112% in test [4].

In the case of `COC(=O)c1ccc(C2C(C(=O)c3ccncc3)=C(O)C(=O)N2Cc2c[nH]c3ccccc23)cc1` (centres undefined), the Activity in test [1] is 87%; in test [2], 84%; in test [3] it was 101%; in test [4] it was 106%.

Take `COC(=O)c1ccccc1C1C(C(C)=O)=C(O)C(=O)N1CCc1c[nH]c2ccccc12` (centres undefined): the Activity came out at 93% in test [1], 99% in test [2], 78% in test [3] and 88% in test [4].
